Screening data (PubChem)
SIAE inh – inhibitors of human sialic acid acetylesterase SIAE. actives 0.69% (n = 370,000). inhibition, % at 9.66 µM. AID 1053197. SIAE FP-Rh probe binding, fluorescence polarization;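 active = inhibition above a cutoff: mean of compounds within the control limits plus 3 SD of those, cut at about 17% in these data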;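 note: 0% = plate median of compound wells and 100% = probe without SIAE protein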
rCAG RNA binder – binds r(CAG) RNA repeats; r(CAG) RNA repeat, TO-PRO-1 dye displacement fluorescence; inhibition, % at 3 µM; actives 1.3% (n = 370,000); AID 651821;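 active = inhibition above the plate cutoff, the mean of all test compounds on that plate plus 3 SD, cut at about 35% in these data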;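 note: 0% = DMSO alone and 100% = 100 µM mitoxantrone as full dye displacement; higher means more dye released from RNA so lower well fluorescence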
mABHD4 FP – ABHD4 (mouse) inhibition, primary FP screen; Q8VD66; purified mABHD4, FP-Rh probe fluorescence polarization; inhibition, % at 8.92 µM; actives 0.54% (n = 370,000);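 active = inhibition exceeding the mean over every tested compound plus 3 SD, cut at about 30% in these data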;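 note: 0% = plate median of compound wells and 100% = S159A mutant with DMSO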
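Assay system: mouse ABHD4 enzyme, wild type / Also added: fluorescent activity-based probe FP-Rh / Doses: single nominal dose of 8.92 µM, 0.89% DMSO final / Timing: 45 min compound pre-incubation plus 60 min probe step, 25 °C / Signal: FP readout, ex 525 nm / em 598 nm / Control set: S159A mutant/DMSO as 100%, compound-well median as 0%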
HTRA1 inh – inhibitors of human serine peptidase HTRA1; Q92743; recombinant HTRA1, FP-rhodamine activity-based probe, fluorescence polarization; inhibition, % at 5.96 µM; actives 0.5% (n = 340,000); in the data active = inhibition above about 36%;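 note: 0% = enzyme with DMSO and 100% = wells lacking enzyme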
Target sequence (Q92743 whole entry, looked up): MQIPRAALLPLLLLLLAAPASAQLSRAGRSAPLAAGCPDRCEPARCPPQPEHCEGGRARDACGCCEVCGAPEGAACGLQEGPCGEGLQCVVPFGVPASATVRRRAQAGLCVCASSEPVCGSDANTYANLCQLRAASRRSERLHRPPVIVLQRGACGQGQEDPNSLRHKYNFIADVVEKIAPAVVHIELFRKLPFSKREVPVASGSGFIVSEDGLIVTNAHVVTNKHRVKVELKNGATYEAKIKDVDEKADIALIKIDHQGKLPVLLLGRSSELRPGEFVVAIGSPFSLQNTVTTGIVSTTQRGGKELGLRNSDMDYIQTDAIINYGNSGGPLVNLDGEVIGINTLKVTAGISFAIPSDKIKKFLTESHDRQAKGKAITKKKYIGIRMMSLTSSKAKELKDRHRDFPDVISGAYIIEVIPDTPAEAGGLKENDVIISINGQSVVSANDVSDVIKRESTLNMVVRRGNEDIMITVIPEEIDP
TCR CD3 inh – inhibitors of human TCR-CD3 interaction; TAMRA-labeled TCR probe fluorescence, biochemical; inhibition, % at 9.4 µM; actives 0.37% (n = 360,000); AID 651800; in the data active = inhibition above about 19%;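 note: recombinant mutant TCR 2C K166C tagged with TAMRA read by polarization; 0% = receptor in buffer alone and 100% = receptor with positive control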
rCAG bind conf – r(CAG) RNA repeat binding, confirmation | shares compounds with rCAG RNA binder | TO-PRO-1 dye displacement fluorescence | inhibition, % at 3 µM | actives 70% (n = 4,300) | AID 652065;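 active = inhibition above a per-plate cutoff, the mean inhibition of sample wells plus 3 SD, cut at about 35% in these data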;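 note: loss of TO-PRO-1 fluorescence as compound displaces dye from 1x1 AA loop RNA; 0% = DMSO only wells and 100% = 100 µM mitoxantrone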
dCAG dye counter – counter-screen for rCAG RNA binders: DNA CAG dye complex inhibitors; inhibition, % at 3 µM; shares compounds with rCAG RNA binder; d(CAG) DNA oligo TO-PRO-1 dye displacement, fluorescence; actives 94% (n = 4,300);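 active = inhibition above its plate's cutoff, the mean test-well inhibition plus 3 SD, cut at about 4.8% in these data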;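 note: 0% = DNA dye mix with DMSO and 100% = 100 µM mitoxantrone; hits displace the dye from DNA and so lower well fluorescence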
Numbers without * were called inactive. Only some compounds are listed: those with a hit (about 2.5% of all), similar ones and a draw of the others.

What do the screens show for `O=C(Nc1nnc(-c2cccs2)o1)c1cccc(F)c1`?
SIAE inh: -2; rCAG RNA binder: 3; mABHD4 FP: -2; HTRA1 inh: 6; TCR CD3 inh: -2

What do the screens show for `COc1cccc(-n2c(C)cc(/C=C3/C(=N)N4C(=NC3=O)SN=C4S(C)(=O)=O)c2C)c1`?
SIAE inh: -15; rCAG RNA binder: 65*; mABHD4 FP: -2; HTRA1 inh: -17; TCR CD3 inh: 1; rCAG bind conf: 79*; dCAG dye counter: 50*

What do the screens show for `Cc1noc(NS(=O)(=O)c2ccc(N/C=C\C(=O)c3cccc4ccccc34)cc2)c1C`?
SIAE inh: -13; rCAG RNA binder: 72*; mABHD4 FP: -4; HTRA1 inh: -27; TCR CD3 inh: 3; rCAG bind conf: 81*; dCAG dye counter: 46*

What do the screens show for `CC1(C(=O)NS(=O)(=O)c2ccccc2Cl)CCN1C(=O)C1(c2ccccc2)CCCC1` (centres undefined)?
SIAE inh: -14; rCAG RNA binder: 33; mABHD4 FP: -12; TCR CD3 inh: 0

What do the screens show for `CC(C)C(C)NC(=O)CN1C(=O)NC2(CCCCCC2)C1=O` (centres undefined)?
SIAE inh: -5; rCAG RNA binder: 1; mABHD4 FP: 3; HTRA1 inh: -10; TCR CD3 inh: 3

What do the screens show for `CCCn1nc(C(=O)Nc2cc(S(=O)(=O)Nc3ccc(OC)cc3)ccc2O)c2ccccc2c1=O`?
SIAE inh: -17; rCAG RNA binder: 62*; mABHD4 FP: -13; HTRA1 inh: -10; TCR CD3 inh: -3; rCAG bind conf: 54*; dCAG dye counter: 19*

Results for COc1ccc(-c2cc(-c3cccs3)c(C#N)c(SCC(=O)NCc3ccccc3)n2)cc1 ?
SIAE inh: 0; rCAG RNA binder: 1; mABHD4 FP: -7; HTRA1 inh: -4; TCR CD3 inh: -1

Results for CCOC(=O)C1=C(c2ccccc2)N=c2s/c(=C\c3ccc(O)cc3)c(=O)n2C1c1cccs1 (centres undefined) ?
SIAE inh: -48; rCAG RNA binder: 37*; mABHD4 FP: -57; HTRA1 inh: -106; TCR CD3 inh: -39; rCAG bind conf: 36*; dCAG dye counter: 20*

What do the screens show for `O=C(N[C@@H](Cc1ccc(Br)cc1)C(=O)O)OCC1c2ccccc2-c2ccccc21`?
SIAE inh: -14; rCAG RNA binder: 39*; mABHD4 FP: -7; HTRA1 inh: -49; TCR CD3 inh: 9; rCAG bind conf: 69*; dCAG dye counter: 28*

How did CCc1ccc(NC(=S)N(Cc2ccc(Cl)cc2)Cc2ccc(C(=O)O)cc2)cc1 do in these assays?
SIAE inh: 0; rCAG RNA binder: 69*; mABHD4 FP: -7; HTRA1 inh: -30; TCR CD3 inh: 0; rCAG bind conf: 61*; dCAG dye counter: 23*

What do the screens show for `O=C(CCCN1C(=O)c2cccnc2C1=O)Nc1ccc(Br)cc1`?
SIAE inh: 10; rCAG RNA binder: -1; mABHD4 FP: -1; HTRA1 inh: 1; TCR CD3 inh: -6

How did O=C(/C=C/c1ccccc1)Nc1cccc(S(=O)(=O)Nc2ccccc2F)c1 do in these assays?
SIAE inh: -69; rCAG RNA binder: 38*; mABHD4 FP: -66; HTRA1 inh: -44; TCR CD3 inh: 7; rCAG bind conf: 40*; dCAG dye counter: 13*

What do the screens show for `CCOC(=O)N1CCN(C(=O)Cn2nc(C)n3nc(-c4ccc(CC)cc4)cc3c2=O)CC1`?
SIAE inh: 0; rCAG RNA binder: 1; mABHD4 FP: -11; HTRA1 inh: -1; TCR CD3 inh: -4

How did CN(C(=O)CSc1nc(-c2ccc(C(C)(C)C)cc2)c(C#N)c(=O)[nH]1)C1CCCCC1 do in these assays?
SIAE inh: -14; rCAG RNA binder: 70*; mABHD4 FP: -63; HTRA1 inh: -55; TCR CD3 inh: 3; rCAG bind conf: 84*; dCAG dye counter: 50*

Results for Cc1cc(NS(=O)(=O)c2ccc(NC(=S)NC(=O)c3ccc(Br)cc3)cc2)no1 ?
SIAE inh: -4; rCAG RNA binder: 57*; mABHD4 FP: -6; HTRA1 inh: -13; TCR CD3 inh: -2; rCAG bind conf: 47*; dCAG dye counter: 16*

How did O=c1[nH]c2cc(S(=O)(=O)CCO)ccc2o1 do in these assays?
SIAE inh: -5; rCAG RNA binder: 36*; mABHD4 FP: 1; HTRA1 inh: -1; TCR CD3 inh: -8; rCAG bind conf: 2; dCAG dye counter: 1

How did C[C@@H]1CN([C@H](C)CO)S(=O)(=O)c2ccc(Br)cc2O[C@@H]1CN(C)Cc1ccc(C(=O)O)cc1 do in these assays?
SIAE inh: 5; rCAG RNA binder: 14; mABHD4 FP: 0; HTRA1 inh: 1; TCR CD3 inh: 6

Results for N#Cc1c(SCC(=O)Nc2ccc(C(F)(F)F)cc2)sc2c(O)cc(=O)[nH]c12 ?
SIAE inh: -12; rCAG RNA binder: 53*; mABHD4 FP: -2; HTRA1 inh: -22; TCR CD3 inh: -4; rCAG bind conf: 30; dCAG dye counter: 11*

What do the screens show for `O=C(NCCc1ccccc1Cl)C1CCC(=O)N(Cc2cccc(C(F)(F)F)c2)C1` (centres undefined)?
SIAE inh: -1; rCAG RNA binder: -10; mABHD4 FP: 5; HTRA1 inh: -2; TCR CD3 inh: -2

What do the screens show for `Cc1ccccc1S(=O)(=O)Nc1ncnc2scc(-c3ccccc3)c12`?
SIAE inh: -1; rCAG RNA binder: 55*; mABHD4 FP: -9; HTRA1 inh: -8; TCR CD3 inh: 0; rCAG bind conf: 50*; dCAG dye counter: 16*

How did CC(C)c1ccc(NC(=O)C2CCCCC2C(=O)O)cc1 (centres undefined) do in these assays?
SIAE inh: 4; rCAG RNA binder: -2; mABHD4 FP: -7; HTRA1 inh: 3; TCR CD3 inh: -2

Results for Cc1cc(-c2nnc(SCC(=O)Nc3nc(-c4ccc(Cl)cc4)cs3)o2)no1 ?
SIAE inh: -12; rCAG RNA binder: 46*; mABHD4 FP: -4; HTRA1 inh: 25; TCR CD3 inh: -9; rCAG bind conf: 15; dCAG dye counter: 5.8*

Results for O=C(O)COc1ccccc1/C=C1\SC(=S)N(NC(=O)c2ccccc2O)C1=O ?
SIAE inh: -26; rCAG RNA binder: 61*; mABHD4 FP: -138; HTRA1 inh: -2; TCR CD3 inh: -11; rCAG bind conf: 42*; dCAG dye counter: 10*

How did Cn1c(N)c(C(=O)c2ccc(Oc3ccccc3)cc2)c(=O)n(C)c1=O do in these assays?
SIAE inh: -2; rCAG RNA binder: -6; mABHD4 FP: -2; HTRA1 inh: 0; TCR CD3 inh: 7

Results for Nc1nc2n(n1)C(c1ccco1)CC(c1ccccc1)N2 (centres undefined) ?
SIAE inh: 12; rCAG RNA binder: 0; mABHD4 FP: 5; HTRA1 inh: -3; TCR CD3 inh: 0

How did O=[N+]([O-])c1ccc2nc(NS(=O)(=O)c3ccc(F)cc3)sc2c1 do in these assays?
SIAE inh: 10; rCAG RNA binder: 43*; mABHD4 FP: 0; HTRA1 inh: -22; TCR CD3 inh: -1; rCAG bind conf: 28; dCAG dye counter: 4
